# Bioassay records deposited in PubChem by several laboratories.
# Ecoli WT expand = blocks growth of wild type E. coli BW25113. OD600 absorbance. growth inhibition, % at 100 µM. 98,000 compounds, 0.15% hits. AID 710;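 active = growth inhibition above about 50% at one test dose, limit read from the data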;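 note: growth measured after 20 h incubation at 37 °C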
# CYP2C19 inh = blocks human cytochrome P450 2C19 | P33261 | CYP2C19 Supersomes, luciferin-H EGE luminescence, 30 min | inhibition, % at 5 µM | 96,000 compounds, 21% hits;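 active = CYP2C19 inhibition above a set limit at 5 µM in the primary screen, cut at about 50% in these data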
# CYP2C9 inhib = inhibitors of human CYP2C9; CYP2C9 Supersomes, luciferin-H conversion, luminescence; inhibition, % at 5 µM; 96,000 compounds, 20% hits;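 active = blocking of liver enzyme CYP2C9 beyond about 50% at 5 µM, limit read from the data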
# Target sequence (P11712 whole entry, looked up): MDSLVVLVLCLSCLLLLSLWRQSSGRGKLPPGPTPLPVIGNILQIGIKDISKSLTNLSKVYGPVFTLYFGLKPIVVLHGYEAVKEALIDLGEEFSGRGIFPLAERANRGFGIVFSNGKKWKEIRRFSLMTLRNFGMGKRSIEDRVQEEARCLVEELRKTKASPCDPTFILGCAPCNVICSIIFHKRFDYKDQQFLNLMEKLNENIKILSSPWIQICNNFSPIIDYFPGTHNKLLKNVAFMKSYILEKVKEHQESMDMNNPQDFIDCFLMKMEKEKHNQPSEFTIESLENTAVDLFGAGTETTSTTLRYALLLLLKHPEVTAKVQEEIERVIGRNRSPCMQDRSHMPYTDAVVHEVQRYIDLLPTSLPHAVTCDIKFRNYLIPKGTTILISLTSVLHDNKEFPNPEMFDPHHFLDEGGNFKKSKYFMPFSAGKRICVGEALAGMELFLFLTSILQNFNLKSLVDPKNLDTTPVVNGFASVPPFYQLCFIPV
# tolC growth inh = growth inhibitors of E. coli BW25113 tolC mutant; 65,000 compounds, 2.2% hits; AID 573; OD615; growth inhibition, % at 10 µM (by protocol);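 active = growth inhibition at or above a cutoff equal to the mean over every tested compound plus 3 SD, cut at about 60% in these data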;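 note: growth measured after 20 h incubation at 37 °C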
#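 Test system: tolC-deleted E. coli BW25113; medium: LB with kanamycin 50 µg/mL; compound: single-point testing at 10 µM; incubation: 20 h compound exposure of bacteria at 37 °C; signal: OD at 615 nm; evaluation: growth inhibition in percent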
# CYP2C19 act = activators of human cytochrome P450 2C19. P33261. recombinant CYP2C19, luciferin-H EGE luminescence; hits give high values; 0 = fully inhibited enzyme, 1 = untreated enzyme. activation factor at 5 µM. 96,000 tested, under 10 active. AID 1025;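 active = activation factor of at least 2 at 5 µM in the primary screen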
# CYP2C9 act = activators of human CYP2C9. AID 1024. recombinant CYP2C9, luciferin-H conversion, luminescence; hits give high values; factor 1 = untreated enzyme, 0 = blocked. 96,000 compounds, 1.4% hits. P11712. activation factor at 5 µM;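 active = activation factor of 2 or more for CYP2C9 at a 5 µM dose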
# Hits are given with their value; n = inactive; x = no result shown. Most compounds without a hit are left out; they make up all but 29% or so of the library.
SMILES,Ecoli WT expand,CYP2C19 inh,CYP2C9 inhib,tolC growth inh,CYP2C19 act,CYP2C9 act
COC(=O)CSC1=C(C#N)C(c2sccc2C)CC(=O)N1 (stereo not given),x,x,x,n,x,x
CCOC(=O)c1cccc2c1-c1ccccc1/C2=N/O,n,n,66.5,100.0,n,n
O=C1CC(Nc2ccc(N3CCOCC3)cc2)C(=O)N1CCc1ccccc1 (stereo not given),n,n,n,x,n,n
CCC1SC2=NC(C)=C(C(=O)OC)C(c3cccs3)N2C1=O (stereo not given),n,90.4,n,n,n,n
c1ccc(CC2CCN(C3=Nc4cccc5cccc3c45)CC2)cc1,n,87,n,x,n,n
c1ccc(Cn2nnc3c(N4CCC5(CC4)OCCO5)ncnc32)cc1,n,x,x,n,x,x
Cn1c(N)c(C(=O)COC(=O)C2(c3ccc(Cl)cc3)CCCC2)c(=O)n(C)c1=O,n,58,n,x,n,n
CC(C)CCNC(=O)COC(=O)c1ccc(Br)o1,n,n,n,x,n,n
O=C(O)CCc1ccc(-c2ccccc2)n1CC1CCCO1 (stereo not given),n,64.2,n,n,n,n
Cc1ccc(C(=O)NCCn2cc(SCC(=O)Nc3cc(C)on3)c3ccccc32)cc1,n,91,86,n,n,n
O=C(C1CCN(Cc2cc(Cl)ccc2O)CC1)N1CCN(Cc2ccccc2)CC1,n,n,n,95,n,n
CCOP(=O)(c1ccccc1)C1(C#N)CCCC1 (stereo not given),n,n,n,n,n,n
CCOc1ncccc1C(=O)N(C)CC1COc2ccccc2O1 (stereo not given),n,85.1,62.7,x,n,n
Cc1ccc(F)c(NC=C2C(=O)OC(C)(C)OC2=O)c1,x,n,n,n,n,n
O=C(O)CN1C(=O)SC(Nc2ccccc2C(=O)O)C1=O (stereo not given),n,n,n,x,n,n
COc1ccc(CNC(=O)COC(=O)C2=COCCO2)cc1,n,n,n,x,n,n
CCCNS(=O)(=O)c1cccn1-c1ncc(C(F)(F)F)cc1Cl,n,51,66,x,n,n
O=C(CSc1n[nH]c(-c2cccs2)n1)N1CCN(S(=O)(=O)c2ccccc2)CC1,n,n,51,n,n,n
COc1cccc(-n2nc(-c3ccnn3-c3ccccc3)c(=O)n(C)c2=O)c1,n,62,n,x,n,n
O=C1C2Sc3[nH]c(=O)sc3C(c3ccccc3)C2C(=O)N1c1ccccc1 (stereo not given),n,57,n,x,n,n
Cc1noc(C)c1COC(=O)c1ccccc1Sc1ccccc1C#N,n,59,74,n,n,n
O=C(CN1C(=O)NC2(CCCCCC2)C1=O)Nc1ccc(S(=O)(=O)N2CCOCC2)cc1,n,n,n,x,n,n
Cc1ccc(S(=O)(=O)N2CCN(CC(=O)NC3CCCc4ccccc43)CC2)c(C)c1 (stereo not given),n,51.6,n,x,n,n
CCCCN(CCCC)CCNC(=O)Cc1nc2c(c(=O)[nH]c(=O)n2C)n1C,n,n,n,n,n,n
O=C(NC1CCCCC1)N1CCN(C(c2ccccc2)c2ccccc2)CC1,n,n,n,x,n,n
SMILES,Ecoli WT expand,CYP2C19 inh,CYP2C9 inhib,tolC growth inh,CYP2C19 act,CYP2C9 act
Cc1ccccc1NC(=O)CCC(=O)OCCCC(F)(F)C(F)(F)F,n,n,n,n,n,n
CC(=O)c1nn(-c2cccc(Br)c2)cc1C(=O)c1ccc(Br)cc1,n,n,n,x,n,2.4
O=C(Nc1cccc(Br)c1)c1cc2ccccc2o1,n,n,n,100,n,n
COc1ccc(NC(=O)C(=O)N/N=C/c2cccnc2)c(OC)c1,n,n,n,x,n,n
O=C(COC(=O)c1cccs1)NCCN1C(=O)CSC1=O,n,63,n,n,n,n
COc1ccc(N2CC(C(=O)Nc3ccccc3C(=O)NCc3ccco3)CC2=O)cc1 (stereo not given),n,65.8,84.2,n,n,n
COc1cc(-c2nn3c(C4CCCCC4)nnc3s2)cc(OC)c1OC,n,n,84,n,n,n
Cc1cc(=O)[nH]c(SCCOc2ccc(OC(C)C)cc2)n1,n,66,75,n,n,n
CCOC(=O)c1ccc(NC(=O)Nc2ccn(C)n2)cc1,n,n,n,n,n,n
CCCCC(C)n1[nH]c(=O)cc1N (stereo not given),n,n,n,x,n,n
Cc1ccc(S(=O)(=O)N(C)CCCC(=O)n2nc(C)cc2C)cc1,n,88.8,n,n,n,n
Cc1cccn2c(=O)c3cc(C#N)c(=O)n(Cc4cccnc4)c3nc12,x,n,n,n,n,n
COc1ccc(CCNC(=O)Cc2cc(OCc3ccccc3)c(OC)cc2[N+](=O)[O-])cc1OC,n,n,55,x,n,n
Cc1ccc(S(=O)(=O)N(C)Cc2ccc(-c3nnco3)cc2)cc1,n,n,n,n,n,n
CC(=O)NC(CC(=O)Nc1ccc(S(=O)(=O)N2CCCC2)cc1)c1ccccc1 (stereo not given),n,n,52,n,n,n
CCOc1ccc(OCC)c(-c2c(=O)n(OCc3ccccc3Br)c3ccccc3[n+]2[O-])c1,n,74.3,n,x,n,n
CCOc1ccccc1Oc1coc2cc(OC(=O)c3ccco3)ccc2c1=O,n,n,n,n,n,n
CCOC(=O)c1ccc(N=CC2=C(O)CC(c3ccco3)CC2=O)cc1 (stereo not given),x,x,x,n,x,x
O=C(CC1(O)C(=O)Nc2cc(Cl)cc(Cl)c21)c1ccccc1O (stereo not given),n,x,x,n,x,x
Cc1cc(OCC(=O)NCC(C)C)cc(C)c1Br,n,n,n,x,n,n
COc1ccccc1NC(=O)CCN1CCN(Cc2ccccc2)CC1,n,n,56.9,x,n,n
CN(C(=O)COc1ccccc1)c1nnc(-c2cccnc2)s1,n,n,n,n,n,n
COc1ccc(C(=O)NC2(C(F)(F)F)C(=O)N(Cc3ccco3)C3=C2C(=O)CC(C)(C)C3)cc1OC (stereo not given),n,n,n,x,n,n
Cc1nn(Cc2ccc(Cl)cc2Cl)c(C)c1NC(=O)c1sc2ccccc2c1Cl,n,n,n,x,n,n
COc1ccc(-n2nnc3c(SCC(=O)N4CCCc5ccccc54)ncnc32)cc1,x,x,x,n,x,x
CC1CC(C)CN(S(=O)(=O)c2ccc(C(=O)N3CCN(c4ccccc4)CC3)cc2)C1 (stereo not given),n,68,82,n,n,n
